Laboratory results: ChEMBL document CHEMBL1221230, “Inhibition of eukaryotic translation elongation by cycloheximide and lactimidomycin” (Nat Chem Biol, 2010)
Activity calls are given as the source filed them. The calls are words filed in the database; no cut-off is given here. Numbered stars: 1 amine (or outer) side, 2 acyl side, 3 side chain; on linkers, the order of the positions; unused ones are H or OH. Bridge positions count the residues as written; N and C are the ends. Square brackets hold non-standard residues; d marks the D form. Peptide text beside a SMILES is read from it. I, II: the chains in the order shown. Actinocin(1to9) = Cc1c2oc3c(C)ccc(C(=O)[*:2])c3nc-2c(C(=O)[*:1])c(N)c1=O; NMeV = CN[C@H](C(=O)O)C(C)C; Sar = CNCC(=O)O

Legend:
[1] = test system: HeLa; experiment: Inhibition of protein synthesis in human HeLa cells assessed as [35S]cysteine/methionine utilization after 2 hrs by scintillation spectroscopy; type: functional, cell-based
Procedure, shortened: (§1)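 HeLa cells incubated 2 h with varying compound concentrations plus [³⁵S]cysteine/methionine (translation) or [³H]uridine (transcription). Protein synthesis: scintillation counting of TCA-precipitated protein on PVDF membrane. Transcription: scintillation counting of nucleic acids bound to GF/C glass fibre filter.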

[2] = test system: HeLa; experiment: Inhibition of transcriptional activity in human HeLa cells assessed as [3H]uridine utilization after 2 hrs by scintillation counting; type: functional, cell-based; procedure, shortened: as §1
[3] = Inhibition of elF4A-mediated renilla luciferase translational activity at 100 to 200 nM in presence of HCV IRES element
[4] = Inhibition of elF4A-mediated renilla luciferase translational activity at 200 to 2000 nM in presence of HCV IRES element
[5] = test system: HeLa; experiment: Antiproliferative activity against human HeLa cells assessed as incorporation of [3H]thymidine in nuclear DNA at 2.5 uM after 24 hrs by scintillation counting; type: functional, cell-based
Procedure, shortened: (§2)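 Each of three tumour cell lines incubated with compound at 2.5 μM for 24 h, then [³H]thymidine added to monitor DNA synthesis; initial proliferation screen.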

[6] = test system: MDA-MB-231; experiment: Antiproliferative activity against human MDA-MB-231 cells assessed as incorporation of [3H]thymidine in nuclear DNA at 2.5 uM after 24 hrs by scintillation counting; type: functional, cell-based; procedure, shortened: as §2
[7] = test system: Jurkat; experiment: Antiproliferative activity against human Jurkat cells assessed as incorporation of [3H]thymidine in nuclear DNA at 2.5 uM after 24 hrs by scintillation counting; type: functional, cell-based; procedure, shortened: as §2
[8] = test system: Saccharomyces cerevisiae; experiment: Antimicrobial activity against Saccharomyces cerevisiae J47alpha; type: functional, organism-based
Procedure, shortened: (§3)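 Four isogenic S. cerevisiae strain pairs, each differing only by presence or absence of cyh2, exposed to varying compound concentrations; growth read by optical density; IC50 derived per strain, resistance as ratio between paired strains.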

[9] = test system: Saccharomyces cerevisiae; experiment: Antimicrobial activity against Saccharomyces cerevisiae JB503; type: functional, organism-based; procedure, shortened: as §3
[10] = test system: Saccharomyces cerevisiae; experiment: Antimicrobial activity against Saccharomyces cerevisiae BY686 expressing ribosomal protein cyh2 and harboring mutation in rpl28; type: functional, organism-based; procedure, shortened: as §3
[11] = test system: Saccharomyces cerevisiae; experiment: Antimicrobial activity against Saccharomyces cerevisiae BY108; type: functional, organism-based; procedure, shortened: as §3
[12] = test system: Saccharomyces cerevisiae; experiment: Antimicrobial activity against Saccharomyces cerevisiae BY724 expressing ribosomal protein cyh2 and harboring mutation in rpl28; type: functional, organism-based; procedure, shortened: as §3
[13] = test system: Saccharomyces cerevisiae; experiment: Antimicrobial activity against Saccharomyces cerevisiae JB281; type: functional, organism-based; procedure, shortened: as §3
[14] = test system: Saccharomyces cerevisiae; experiment: Antimicrobial activity against Saccharomyces cerevisiae BY740 expressing ribosomal protein cyh2 and harboring mutation in rpl28; type: functional, organism-based; procedure, shortened: as §3
[15] = test system: Saccharomyces cerevisiae; experiment: Fold resistance, ratio of IC50 Saccharomyces cerevisiae J407alpha expressing ribosomal protein cyh2 and harboring mutation in rpl28 to IC50 for Saccharomyces cerevisiae J47alpha; type: functional; procedure, shortened: as §3
[16] = test system: Saccharomyces cerevisiae; experiment: Fold resistance, ratio of IC50 for Saccharomyces cerevisiae BY686 expressing ribosomal protein cyh2 and harboring mutation in rpl28 to IC50 Saccharomyces cerevisiae JB503; type: functional; procedure, shortened: as §3
[17] = test system: Saccharomyces cerevisiae; experiment: Fold resistance, ratio of IC50 for Saccharomyces cerevisiae BY724 expressing ribosomal protein cyh2 and harboring mutation in rpl28 to IC50 for Saccharomyces cerevisiae BY108; type: functional; procedure, shortened: as §3
[18] = test system: Saccharomyces cerevisiae; experiment: Fold resistance, ratio of IC50 for Saccharomyces cerevisiae BY740 expressing ribosomal protein cyh2 and harboring mutation in rpl28 to IC50 for Saccharomyces cerevisiae […]; type: functional; procedure, shortened: as §3
[19] = test system: HEK-293T; experiment: Effect on polyribosome profiling in human HEK293T cells assessed as depletion of polysomes at 50 uM after 30 mins by spectrophotometry; type: functional, cell-based
Procedure, shortened: (§4)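 HEK 293T cells treated 30 min with compound, then lysed; lysates centrifuged through 15–45% sucrose gradient to give polysome profiles.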

[20] = Inhibition of [32P]deacetylated phe-tRNA binding to 60S ribosome E-site by footprinting assay
[21] = test system: HEK-293T; experiment: Effect on polyribosome profiling in human HEK293T cells assessed as depletion of polysomes at 100 uM after 30 mins by spectrophotometry; type: functional, cell-based; procedure, shortened: as §4
[22] = test system: HEK-293T; experiment: Effect on polyribosome profiling in human HEK293T cells assessed as accumulation of 80S ribosomes at 100 uM after 30 mins by spectrophotometry; type: functional, cell-based; procedure, shortened: as §4
[23] = Effect on polyribosome profiling assessed as accumulation of 80S ribosomes after 15 mins by scintillation spectroscopy; type: functional
Procedure, shortened: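 Capped [³²P]-labelled rabbit β-globin RNA incubated in rabbit reticulocyte lysate with compound for 15 min, then centrifuged through 10–35% sucrose gradient.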

[24] = species on record: Oryctolagus cuniculus; experiment: Inhibition of translational activity in rabbit reticulocyte assessed as occurrence of ribosomal arrest at start codon at 10 mM by toeprinting assay; type: functional
Procedure, shortened: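 Labelled rabbit β-globin mRNA incubated in rabbit reticulocyte lysate with inhibitor; mixture centrifuged through sucrose gradient, 80S fractions taken to isolate stalled ribosomes; primer extended by AMV reverse transcriptase toward stalled ribosome to map arrest site.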

[25] = biological target: T1, Elongation factor 1-alpha 1 (Homo sapiens) (UniProt P68104); experiment: Inhibition of eEF1A-mediated tRNA binding to ternary complex at 200 uM after 10 mins by filtration binding assay
T1 sequence (whole entry): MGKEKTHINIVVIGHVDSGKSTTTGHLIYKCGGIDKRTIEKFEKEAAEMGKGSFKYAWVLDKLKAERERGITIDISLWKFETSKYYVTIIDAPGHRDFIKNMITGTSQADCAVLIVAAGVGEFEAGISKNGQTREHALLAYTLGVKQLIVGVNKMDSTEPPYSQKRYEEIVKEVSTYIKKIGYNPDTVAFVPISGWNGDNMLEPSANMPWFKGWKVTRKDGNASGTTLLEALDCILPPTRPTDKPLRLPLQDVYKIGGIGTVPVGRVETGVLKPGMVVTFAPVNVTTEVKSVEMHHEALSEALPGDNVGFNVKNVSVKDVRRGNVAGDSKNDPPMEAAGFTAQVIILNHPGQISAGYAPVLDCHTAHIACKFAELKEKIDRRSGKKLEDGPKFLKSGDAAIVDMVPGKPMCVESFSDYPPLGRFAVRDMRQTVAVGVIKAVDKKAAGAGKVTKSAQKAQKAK
Procedure, shortened: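 Ribosomes (89 pmol) in 20 mM HEPES pH 7.4, 100 mM KCl, 10 mM MgCl₂, 1 mM DTT with 200 ng poly(U), 2.2 μg eEF1A, 150 μM GDPNP and 200 μM compound, before 10 pmol [¹⁴C]Phe-tRNA^Phe added; 10 min at 37°C; nitrocellulose filtration, scintillation counting.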

[26] = biological target: Elongation factor 2 (Homo sapiens) (UniProt P13639); experiment: Inhibition of eEF2-mediated tRNA translocation assessed as inhibition of phenylalanyl puromycin formation
Procedure, shortened: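 Set up as eEF1A binding assay but with GTP; 5 min at 37°C, compound added to 200 μM final, 5 min at room temperature, then eEF2, puromycin and GTP added; 10 min at 37°C; ethyl acetate-extractable phenylalanyl-puromycin counted by scintillation.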

[27] = biological target: Elongation factor 2 (Homo sapiens) (UniProt P13639); experiment: Inhibition of eEF2-mediated tRNA translocation assessed as decrease in tripeptide (Met-Phe-Phe) formation by TLC
[28] = biological target: Elongation factor 2 (Homo sapiens) (UniProt P13639); experiment: Inhibition of eEF2-mediated tRNA translocation assessed as induction of dipeptide accumulation by TLC
[29] = test system: Saccharomyces cerevisiae; experiment: Antimicrobial activity against Saccharomyces cerevisiae J407alpha expressing ribosomal protein cyh2 and harboring mutation in rpl28; type: functional, organism-based; procedure, shortened: as §3
[30] = Binding affinity to 60S ribosome E-site by footprinting assay
Procedure, shortened: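 DMS footprinting of salt-washed 80S ribosomes preincubated 5 min at room temperature with compound, DMS then 5 min at 37°C; rRNA primer extension with AMV reverse transcriptase and [α-³²P]TTP, sequencing gel. For K_D, 300 μl volume at 50 or 100 nM ribosomes titrated with increasing compound.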

[31] = Effect on peptidyl transfer assessed as [35S]methionyl-puromycin formation by TLC

Cc1c2oc3c(C)ccc(C(=O)N[C@@H]4C(=O)N[C@H](C(C)C)C(=O)N5CCC[C@H]5C(=O)N(C)CC(=O)N(C)[C@@H](C(C)C)C(=O)O[C@@H]4C)c3nc-2c(C(=O)N[C@@H]2C(=O)N[C@H](C(C)C)C(=O)N3CCC[C@H]3C(=O)N(C)CC(=O)N(C)[C@@H](C(C)C)C(=O)O[C@@H]2C)c(N)c1=O [DACTINOMYCIN] (I: T[dV]P[Sar][NMeV] / II: T[dV]P[Sar][NMeV]; ester I:1-I:C, II:1-II:C; linker I:N-II:N via Actinocin(1to9))
IC50 [1]: 0.52 µM | inhibition [1]: Dose-dependent effect | IC50 [2]: 0.262 µM

CC(/C=C/C(C)=C/[C@@H]1Cc2nc(cs2)[C@@H](C)C[C@@H](N)CC(=O)O[C@@H](C)C/C(C)=C/C=C\C(=O)O1)=C\CN(C)C
inhibition [3]: Active | inhibition [4]: Active

CO[C@@H](/C=C/CC/C=C/C(=O)O)[C@@H](O)[C@H](C)[C@@H](O)/C(C)=C/[C@H](C)C(=O)CCCC1CC(=O)NC(=O)C1
Activity [5]: inactive | Activity [6]: inactive | Activity [7]: inactive | inhibition [1]: inactive

CO[C@H]1/C=C/CC/C=C/C(=O)O[C@@H](/C(C)=C/[C@H](C)C(=O)CCCC2CC(=O)NC(=O)C2)[C@@H](C)[C@@H]1O [ISOMIGRASTATIN]
Activity [5]: inactive | Activity [6]: inactive | Activity [7]: inactive | IC50 [1]: 0.624 µM | inhibition [1]: Dose-dependent effect | IC50 [2]: > 10 µM

C/C(=C\[C@H](C)C(=O)C[C@H](O)CC1CC(=O)NC(=O)C1)[C@@H]1OC(=O)CCCC/C=C/C=C\[C@@H]1C [2H LACTIMIDOMYCIN K]
Activity [5]: inactive | Activity [6]: inactive | Activity [7]: inactive | IC50 [1]: 0.0985 µM | IC50 [2]: > 10 µM

CO[C@H]1/C=C/CC/C=C/C(=O)O[C@H]([C@H](C)C(=O)CCCC2CC(=O)NC(=O)C2)/C(C)=C\[C@@H](C)[C@@H]1O
Activity [5]: inactive | Activity [6]: inactive | Activity [7]: inactive | inhibition [1]: inactive

C[C@@H]1C[C@@H]([C@H](O)CC2CC(=O)NC(=O)C2)C(=O)[C@@H](C)C1 [CYCLOHEXIMIDE]
IC50 [8]: 0.088 µM | IC50 [9]: 0.032 µM | IC50 [10]: 7.42 µM | IC50 [11]: 0.675 µM | IC50 [12]: 52.1 µM | IC50 [13]: 0.227 µM | IC50 [14]: 17.3 µM | Ratio IC50 [15]: 232.2 | Ratio IC50 [16]: 232.4 | Ratio IC50 [17]: 77 | Ratio IC50 [18]: 76.3 | Activity [19]: Active | inhibition [20]: inactive | IC50 [1]: 0.532 µM | inhibition [1]: Dose-dependent effect | IC50 [2]: 2.88 µM | Activity [21]: inactive | Activity [22]: inactive | Activity [23]: Active | inhibition [24]: inactive | inhibition [25]: inactive | inhibition [26]: Active | inhibition [27]: Active | inhibition [28]: Active | IC50 [29]: 20.5 µM | Activity [30]: Dose-dependent effect | Kd [30]: 15 µM

CSC[S@@+]([O-])CC(CO)NC(=O)/C=C/c1c(C)[nH]c(=O)[nH]c1=O (stereo not given in full)
Activity [31]: Active

CO[C@@H](/C=C/CC/C=C/C(=O)O)[C@@H](O)[C@H](C)/C=C(\C)[C@H](O)[C@H](C)C(=O)CCCC1CC(=O)NC(=O)C1
Activity [5]: inactive | Activity [6]: inactive | Activity [7]: inactive

CO[C@H]1/C=C/CC/C=C/C(=O)O[C@@H](/C(C)=C/[C@H](C)C(=O)/C=C/CC2CC(=O)NC(=O)C2)[C@@H](C)[C@@H]1O [DIDEHYDRO ISOMIGRASTATIN]
Activity [5]: inactive | Activity [6]: inactive | Activity [7]: inactive | IC50 [1]: 1.91 µM | IC50 [2]: > 10 µM
